Bioassay records from PubChem BioAssay.
XiGFP reactiv: activators of X-chromosome reactivation in mouse fibroblasts; activation, % at 7.58 µM; AID 743238; 360,000 compounds, 0.055% hits; XiGFP mouse fibroblasts, % GFP-positive cells imaging, 3 d; cells co-treated with 5-aza-dC sensitizer; scaled so ellipticine positive control = 100%;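 active = mean normalized replicate activation at least 10% and every replicate at or above 10%; inconclusive = only one of the two criteria met; inactive = mean below 10% and not all replicates reach 10%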;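 also: 0% = median of on-plate neutral control wells and 100% = ellipticine 6 µM median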
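assay system = SV40-immortalized XiGFP fibroblast cells, line 68-5-11 | buffer or medium = DMEM plus 5-aza-dC sensitizer | doses = single-point pinned compound dosing | times = 3-day compound exposure, then 15 min fixation at room temperature | benchmarks = positive control ellipticine, 6 µM final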
PvdQ inh: blocks Pseudomonas aeruginosa PvdQ acylase activity; AID 488965; inhibition, % at 10 µM; 340,000 compounds, 0.063% hits; purified PvdQ acylase, fluorescence plate reader; in the data active = inhibition above about 30%, passing the limit was not always enough; inconclusive = no clear call, values can overlap the other calls;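 also: 0% = vehicle neutral wells and 100% = reference inhibitor wells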
SR-BI uptake up: enhances SR-BI lipid uptake from DiI-HDL | CHO ldlA[mSR-BI] cells, DiI-HDL uptake fluorescence, 3 h; 100 = double the neutral-control signal | activation, % at 12.5 µM | 320,000 compounds, 0.096% hits;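 active = mean replicate activation of at least 60% and every replicate at or above 60%; inconclusive = mean or all-replicate condition met, but not both; inactive = mean below 60% and not all replicates reaching 60%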;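 also: 0% = median plate neutral-control signal and 100% = twice that signal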
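Test system: SR-BI-overexpressing, LDLR-lacking CHO cells; Medium: Ham's F12 with 0.5% BSA, HEPES 25 mM, pH 7.4; Schedule: 3 h, 37 °C; Technique: bottom-read fluorescence, 550/595 nm.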
SR-BI HDL uptake: inhibitors of mouse SR-BI mediated HDL lipid uptake | 320,000 compounds, 0.96% hits | ldlA[mSR-BI] CHO cells, DiI-HDL uptake fluorescence, 3 h | Q61009 | inhibition, % at 12.5 µM;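 active = mean replicate inhibition of at least 70% and a set share of replicates each scoring 70 or more; inconclusive = meets just one of the two criteria; inactive = fails both criteria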;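 also: 0% = median of neutral control wells and 100% = median of positive control wells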
Target sequence (Q61009 whole entry, looked up): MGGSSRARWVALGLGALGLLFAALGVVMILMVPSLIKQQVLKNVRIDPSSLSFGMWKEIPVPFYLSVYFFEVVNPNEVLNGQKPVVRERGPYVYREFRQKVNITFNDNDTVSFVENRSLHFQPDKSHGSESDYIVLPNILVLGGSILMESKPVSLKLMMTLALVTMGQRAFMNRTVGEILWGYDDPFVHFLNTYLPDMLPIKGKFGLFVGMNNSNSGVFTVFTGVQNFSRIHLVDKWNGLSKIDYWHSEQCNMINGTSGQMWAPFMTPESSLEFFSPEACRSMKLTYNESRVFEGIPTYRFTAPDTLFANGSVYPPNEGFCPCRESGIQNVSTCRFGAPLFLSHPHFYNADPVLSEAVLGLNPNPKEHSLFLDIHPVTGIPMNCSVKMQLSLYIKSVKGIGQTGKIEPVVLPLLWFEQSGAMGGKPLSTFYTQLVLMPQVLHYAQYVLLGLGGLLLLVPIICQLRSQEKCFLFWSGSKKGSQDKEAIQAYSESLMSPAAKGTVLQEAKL
dFosB activator: mouse delta FosB homodimer activation; activation, % at 25 µM; 340,000 compounds, 0.99% hits; purified delta FosB, TAMRA-CDK5 oligo fluorescence polarization; percent of positive-control signal above neutral wells; P13346;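 active = mean activation above about 17%, with every replicate also reaching it, limit read from the data, passing the limit was not always enough; inconclusive = only one of the two conditions met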
Ecoli rRNA inh: selective bacterial rRNA inhibition in E. coli | E. coli WT GFP vs humanized-ribosome RFP mutants, fluorescence, 24 h; stronger effect = lower value; DMSO median 0, no signal -100 | GFP signal change (wild-type ribosome), % (no concentration beside the values) | 350,000 compounds, 1.6% hits | AID 720706;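 active = significant combined selectivity score with lowered wild-type GFP, culture density cut under 30%, mutant RFP and density less affected; inactive = any of these conditions unmet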
Numbers without * were called inactive; ? = inconclusive; . = no result given. Only some compounds are listed: those with a hit (about 2.6% of all), similar ones and a draw of the others.

SMILES	XiGFP reactiv	PvdQ inh	SR-BI uptake up	SR-BI HDL uptake	dFosB activator	Ecoli rRNA inh
COc1ccccc1CC(=O)NCCN1CCCCC1	0.7	-11.5	15.8	-15.8	5.9	24.9
COc1cc(C(=O)Nc2sc3c(c2C#N)CCN(C(C)=O)C3)cc(OC)c1OC	0.2	-1.2	-78.5	78.5*	-14.0	-6.5
CCCNC(=O)c1ccc2c(c1)ncn2-c1ccccc1OC	.	-10.0	-27.6	27.6	-9.1	.
CCOC(=O)N1CCC(NC(=O)CN2C(=O)C(CC)Oc3ccc(C)cc32)CC1 (configuration not stated)	.	8.0	0.9	-0.9	-0.5	.
COC(=O)Cc1cc(=O)n2[nH]c(C)cc2n1	.	-6.8	12.2	-12.2	-10.2	.
Brc1ccc(CSc2nnc(-c3ccco3)o2)cc1	0.0	-0.4	27.2	-27.2	-7.5	-22.0*
Cc1cccc(NC(=S)NCCSc2ccc(Cl)cc2)c1	0.3	1.4	-17.8	17.8	-15.1	-36.8*
CCOc1cc(/C=N/NC(=O)Cc2ccc(C(F)(F)F)cc2[N+](=O)[O-])ccc1O	-0.1	-13.2	34.4	-34.4	-13.5	-9.4
CCSc1nc(N2CCCCC2)c2c(c1C#N)CCCC2	.	-11.7	-76.4	76.4*	-0.8	.
COc1ccc(CCNC(=O)c2ccc(CNS(=O)(=O)c3cccc(Cl)c3)cc2)cc1OC	0.1	-12.2	-80.8	80.8*	-3.5	.
CCC(=NNc1ccc([N+](=O)[O-])cc1[N+](=O)[O-])c1ccccc1	-0.2	.	.	.	.	-2.8
CN(C)c1ccc(/C=C(\C#N)c2ccccn2)cc1	0.1	-7.2	-23.3	23.3	1.7	.
CCOC(=O)c1ccc(NC(=O)NCCN2CCCCC2)cc1	.	-7.3	23.5	-23.6	-3.0	.
Cc1ccnc(NC(=O)COc2c(C)cc(C)cc2[N+](=O)[O-])c1	-0.1	-8.5	-97.8	97.8*	2.8	.
CCOc1cc(NC(=S)Nc2ccccc2)c(OCC)cc1NC(=O)c1ccc(OC)cc1	.	7.7	-88.8	88.8*	-1.9	.
O=C(CCNS(=O)(=O)c1ccc(OC(F)(F)F)cc1)Nc1cccc(S(=O)(=O)N2CCCC2)c1	-0.4	-28.7	-13.6	13.6	-17.9	-17.1
Fc1ccc(CNCc2cccc(Br)c2)cc1	0.0	31.2*	-14.4	14.4	3.0	10.6
CC(C)CC(c1nnnn1C1CCCC1)N1CCN(c2ccccc2F)CC1 (configuration not stated)	.	-10.2	-17.4	17.4	-5.4	.
Oc1ccc(C[C@H]2CNC(=S)N2CCc2cc(C(F)(F)F)cc(C(F)(F)F)c2)cc1	0.0	2.6	10.1	-10.1	-0.2	-6.3
COCCn1c(-c2ccccc2)nc2oc3cc(OC)ccc3c(=O)c2c1=O	.	5.4	-59.1	59.1	-21.6	.
O=c1cc(-c2ccc(O)c(-c3c(O)cc(O)c4c(=O)cc(-c5ccc(O)cc5)oc34)c2)oc2cc(O)cc(O)c12	0.1	-3.0	-48.4	48.4	18.0*	9.7
Cc1c(C)n(CCN(C)C)c2ccc(C(=O)OCCN(C)C)cc12	-0.1	-8.8	2.6	-2.6	20.2*	21.9
CC1(O)CC2CC1C(C(=O)O)C2C(=O)O (configuration not stated)	0.2	-7.7	15.2	-15.2	-3.0	7.5
CCN(CC)CCN(C(=O)c1c(F)cccc1F)c1nc2cc(C)cc(C)c2s1	0.2	-9.8	6.3	-6.3	11.0	-31.4*
Cc1ccsc1/C=N/NC(=O)c1nnn(-c2nonc2N)c1-c1ccccc1	0.1	-9.8	-52.0	52.0	-11.6	-13.8
SMILES	XiGFP reactiv	PvdQ inh	SR-BI uptake up	SR-BI HDL uptake	dFosB activator	Ecoli rRNA inh
COc1ccc2nc3cc(Cl)ccc3c(Nc3ccc(O)c(CN4CCN(C)CC4)c3)c2c1	0.3	-16.7	-17.9	17.9	124.5*	-48.5
COC(=O)c1ccc(CN2C(=O)c3ccccc3S2(=O)=O)cc1	.	-14.5	8.7	-8.7	-3.9	.
CCCCCCCNC(=O)c1ccc(N2CCC3(CC2)OCCO3)c([N+](=O)[O-])c1	0.0	14.7	-36.5	36.5	-9.1	-25.5*
COC(=O)CCC(=O)N(CCN(Cc1ccccc1)C(=O)CCC(=O)OC)Cc1ccccc1	0.0	-12.8	-3.0	3.0	-9.4	-16.4*
CCOc1ccccc1N(CC(=O)Nc1ccc(OC)cc1OC)S(=O)(=O)c1ccccc1	0.1	-17.3	6.2	-6.2	-13.4	-0.1
O=C(NNC(=O)C1CCN(S(=O)(=O)c2c(Cl)cccc2Cl)CC1)c1ccccc1O	0.3	-0.3	-102.9	102.9*	-7.0	-12.7
Cc1n[nH]c(C)c1Sc1ccccc1N=Cc1cc(Cl)cc([N+](=O)[O-])c1O	.	-15.4	-3.6	3.6	51.2*	.
O=C(OCc1ccc(F)cc1)c1ccc2ccccc2n1	0.0	9.2	9.9	-9.9	-12.2	-31.3
O=C(N/N=C/c1cc(Br)cc(Cl)c1O)c1ccc2c(c1)OCO2	0.0	9.8	-132.0	132.0*	-3.7	.
Cc1ccc(OCCNC(=O)c2cc(C(=O)NCCOc3ccc(C)cc3)cc([N+](=O)[O-])c2)cc1	0.1	-18.4	-71.5	71.5*	3.2	7.8
O=C(N1CCN(Cc2ccc3c(c2)OCO3)CC1)C(Cl)(Cl)Cl	0.2	-6.4	-8.0	8.0	-6.6	-18.8*
CCOc1cc(C)ccc1OCc1nnc(SCC(=O)c2cccc([N+](=O)[O-])c2)n1CC	.	8.5	-88.4	88.4*	-4.7	.
CC1SCC(NC(=O)c2cccc(Cl)c2)CS1 (configuration not stated)	-0.1	?	10.6	-10.6	2.9	-11.1
O=S(=O)(c1cccs1)N1CCC(CO)(Cc2cccc(F)c2)CC1	-0.1	-12.0	5.6	-5.6	-4.6	-23.0*
COc1ccc(Nc2nnc(-c3ccc(C)cc3)c3ccccc23)cc1C(=O)N1CCCCC1	0.2	?	-81.1	81.1*	-7.5	-20.6
Cc1nonc1C(=O)N/N=C/c1ccc(O)cc1O	-0.1	0.0	-62.1	62.1	-6.8	-22.4*
COc1ccc(S(=O)(=O)Nc2ccc3c(c2)C(=O)N([C@@H](C)CO)C[C@@H](C)[C@@H](CN(C)S(=O)(=O)c2cccs2)OCCCC[C@H](C)O3)cc1	0.1	.	.	.	.	-3.2
O=C1CCC(=O)N1CCc1c[nH]c2ccccc12	.	5.1	19.9	-19.9	4.9	.
O=C(Cn1nc(C(=O)O)c2ccccc2c1=O)c1cc(F)ccc1F	-0.1	1.4	.	.	8.2	15.8
Cc1ccc(-n2nc(C)c(Sc3ccccc3[N+](=O)[O-])c2N)cc1	0.4	-6.2	-26.3	26.3	4.3	-42.1*
